Experimental data: ChEMBL document CHEMBL1150387, “Development and experimental validation of a docking strategy for the generation of kinase-targeted libraries” (J Med Chem, 2008)

Tests used:
[1] = Inhibition of IRK at 10 uM by HTRF assay relative to control
How it was run: (§1)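 HTRF kinase assay, one panel of kinases. Inhibitor stock 50 µM in 100% DMSO; tested at 10 µM. ATP and substrate at final levels near Km. Final buffer: 50 mM Hepes/NaOH pH 7.4, 40 µM Na3VO4, 0.005% Tween-20, 1 mM DTT, MnCl2 or MgCl2 at kinase-dependent levels. Started by adding ATP/substrate. Reaction run at room temperature, time varied by kinase. Detection mix in 50 mM Hepes pH 7.4, 0.1% BSA, 150 mM KF, incubated ≥1 h at room temperature. Activity expressed as % of uninhibited control; n=2.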

[2] = target: Vascular endothelial growth factor receptor 1 (Homo sapiens) (UniProt P17948); test: Inhibition of FLT1 at 10 uM by HTRF assay relative to control; how it was run: as §1
[3] = target: Fibroblast growth factor receptor 1 (Homo sapiens) (UniProt P11362); test: Inhibition of FGFR1 at 10 uM by HTRF assay relative to control; how it was run: as §1
Chain of Fibroblast growth factor receptor 1 (Homo sapiens) (P11362 22-822 limits assumed): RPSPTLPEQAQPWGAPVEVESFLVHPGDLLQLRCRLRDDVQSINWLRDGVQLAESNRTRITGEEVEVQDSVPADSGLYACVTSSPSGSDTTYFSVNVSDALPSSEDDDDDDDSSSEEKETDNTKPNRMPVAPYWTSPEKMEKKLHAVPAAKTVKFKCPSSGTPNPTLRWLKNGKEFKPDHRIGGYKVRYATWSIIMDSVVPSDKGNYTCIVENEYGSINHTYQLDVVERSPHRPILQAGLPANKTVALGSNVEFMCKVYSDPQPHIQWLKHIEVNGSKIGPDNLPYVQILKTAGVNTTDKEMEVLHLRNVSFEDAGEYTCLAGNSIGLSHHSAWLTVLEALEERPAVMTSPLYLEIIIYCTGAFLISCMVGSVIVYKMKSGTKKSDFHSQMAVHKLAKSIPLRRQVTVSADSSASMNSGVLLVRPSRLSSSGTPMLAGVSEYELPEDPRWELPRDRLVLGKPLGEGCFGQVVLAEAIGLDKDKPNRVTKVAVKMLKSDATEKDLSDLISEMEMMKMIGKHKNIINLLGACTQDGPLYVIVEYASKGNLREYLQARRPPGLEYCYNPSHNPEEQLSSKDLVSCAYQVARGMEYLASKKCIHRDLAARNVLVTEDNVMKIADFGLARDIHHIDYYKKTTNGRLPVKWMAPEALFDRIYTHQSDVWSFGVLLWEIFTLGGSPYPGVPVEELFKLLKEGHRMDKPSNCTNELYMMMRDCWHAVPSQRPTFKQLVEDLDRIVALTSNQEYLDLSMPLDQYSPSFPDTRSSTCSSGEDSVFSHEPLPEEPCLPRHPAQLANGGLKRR

[4] = target: Mitogen-activated protein kinase 14 (Homo sapiens) (UniProt Q16539); test: Inhibition of p38alpha at 10 uM by HTRF assay relative to control; how it was run: as §1
Chain of Mitogen-activated protein kinase 14 (Homo sapiens) (Q16539 whole entry): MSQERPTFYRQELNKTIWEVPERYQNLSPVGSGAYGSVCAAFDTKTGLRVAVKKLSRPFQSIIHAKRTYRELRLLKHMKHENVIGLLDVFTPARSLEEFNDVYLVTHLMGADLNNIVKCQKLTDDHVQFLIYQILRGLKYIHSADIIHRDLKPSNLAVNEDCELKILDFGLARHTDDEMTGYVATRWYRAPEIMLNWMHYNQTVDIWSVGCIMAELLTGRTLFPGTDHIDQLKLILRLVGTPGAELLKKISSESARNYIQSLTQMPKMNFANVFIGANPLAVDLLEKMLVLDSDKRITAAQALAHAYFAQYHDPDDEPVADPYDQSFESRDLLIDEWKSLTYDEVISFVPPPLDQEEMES

[5] = target: Mitogen-activated protein kinase 9 (Homo sapiens) (UniProt P45984); test: Inhibition of JNK2 at 10 uM by HTRF assay relative to control; how it was run: as §1
[6] = target: Mitogen-activated protein kinase 8 (Homo sapiens) (UniProt P45983); test: Inhibition of JNK1 at 10 uM by HTRF assay relative to control; how it was run: as §1
[7] = target: Serine/threonine-protein kinase Chk2 (Homo sapiens) (UniProt O96017); test: Inhibition of CHK2 at 10 uM by HTRF assay relative to control; how it was run: as §1
Chain of Serine/threonine-protein kinase Chk2 (Homo sapiens) (O96017 whole entry): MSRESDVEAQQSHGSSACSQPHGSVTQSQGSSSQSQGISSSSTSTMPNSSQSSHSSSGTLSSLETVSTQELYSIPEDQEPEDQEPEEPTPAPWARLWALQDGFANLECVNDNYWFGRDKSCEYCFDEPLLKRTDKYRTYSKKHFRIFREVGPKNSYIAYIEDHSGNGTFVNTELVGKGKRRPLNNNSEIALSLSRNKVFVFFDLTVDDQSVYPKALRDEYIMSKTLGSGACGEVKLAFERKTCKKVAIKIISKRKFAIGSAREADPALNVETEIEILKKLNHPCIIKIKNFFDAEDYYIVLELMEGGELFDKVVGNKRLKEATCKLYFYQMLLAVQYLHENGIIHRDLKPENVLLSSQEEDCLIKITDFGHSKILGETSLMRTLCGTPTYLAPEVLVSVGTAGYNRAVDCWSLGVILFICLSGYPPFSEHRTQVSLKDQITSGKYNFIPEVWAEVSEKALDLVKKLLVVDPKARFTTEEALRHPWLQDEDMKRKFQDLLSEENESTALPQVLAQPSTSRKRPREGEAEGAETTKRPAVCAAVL

[8] = target: Rho-associated protein kinase 2 (Homo sapiens) (UniProt O75116); test: Inhibition of ROCK2 at 10 uM by HTRF assay relative to control; how it was run: as §1
Chain of Rho-associated protein kinase 2 (Homo sapiens) (O75116 whole entry, looked up): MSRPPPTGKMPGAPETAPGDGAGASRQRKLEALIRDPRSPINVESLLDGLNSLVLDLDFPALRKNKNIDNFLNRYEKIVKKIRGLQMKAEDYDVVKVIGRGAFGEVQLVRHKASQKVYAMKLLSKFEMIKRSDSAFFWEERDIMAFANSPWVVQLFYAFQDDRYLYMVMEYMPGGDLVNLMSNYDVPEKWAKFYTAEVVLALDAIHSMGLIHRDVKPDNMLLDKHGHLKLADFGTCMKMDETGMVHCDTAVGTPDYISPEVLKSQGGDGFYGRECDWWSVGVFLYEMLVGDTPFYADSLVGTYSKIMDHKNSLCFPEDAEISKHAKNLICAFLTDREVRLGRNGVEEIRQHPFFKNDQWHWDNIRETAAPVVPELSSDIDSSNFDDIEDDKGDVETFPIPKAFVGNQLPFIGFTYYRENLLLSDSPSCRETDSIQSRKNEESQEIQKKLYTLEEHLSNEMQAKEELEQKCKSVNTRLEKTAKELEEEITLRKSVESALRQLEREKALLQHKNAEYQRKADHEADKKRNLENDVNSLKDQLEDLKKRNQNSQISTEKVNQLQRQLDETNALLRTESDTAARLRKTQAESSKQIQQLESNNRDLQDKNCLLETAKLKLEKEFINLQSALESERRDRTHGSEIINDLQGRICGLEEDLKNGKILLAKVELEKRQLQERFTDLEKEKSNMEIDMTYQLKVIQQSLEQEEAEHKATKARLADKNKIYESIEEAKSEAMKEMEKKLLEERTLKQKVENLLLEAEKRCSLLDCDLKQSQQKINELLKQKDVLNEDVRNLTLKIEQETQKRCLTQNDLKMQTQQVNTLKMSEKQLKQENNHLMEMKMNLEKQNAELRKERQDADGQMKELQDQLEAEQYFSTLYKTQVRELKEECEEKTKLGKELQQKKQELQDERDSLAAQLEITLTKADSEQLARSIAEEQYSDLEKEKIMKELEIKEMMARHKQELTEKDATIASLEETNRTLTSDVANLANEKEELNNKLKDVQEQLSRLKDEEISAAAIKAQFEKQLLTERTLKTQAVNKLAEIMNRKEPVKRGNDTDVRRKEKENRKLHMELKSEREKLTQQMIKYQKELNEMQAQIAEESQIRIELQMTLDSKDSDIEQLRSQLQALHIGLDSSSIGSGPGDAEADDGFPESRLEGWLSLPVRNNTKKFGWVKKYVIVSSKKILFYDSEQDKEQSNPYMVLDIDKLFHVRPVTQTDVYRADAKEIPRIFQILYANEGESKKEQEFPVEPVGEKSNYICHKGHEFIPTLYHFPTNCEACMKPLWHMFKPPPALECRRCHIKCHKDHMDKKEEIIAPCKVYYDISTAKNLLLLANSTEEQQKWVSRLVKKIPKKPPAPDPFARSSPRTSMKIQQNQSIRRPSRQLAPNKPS

[9] = target: Ribosomal protein S6 kinase beta-1 (Homo sapiens) (UniProt P23443); test: Inhibition of p70S6K at 10 uM by HTRF assay relative to control; how it was run: as §1
[10] = target: RAC-alpha serine/threonine-protein kinase (Homo sapiens) (UniProt P31749); test: Inhibition of AKT1/PKBalpha at 10 uM by HTRF assay relative to control; how it was run: as §1
Chain of RAC-alpha serine/threonine-protein kinase (Homo sapiens) (P31749 whole entry): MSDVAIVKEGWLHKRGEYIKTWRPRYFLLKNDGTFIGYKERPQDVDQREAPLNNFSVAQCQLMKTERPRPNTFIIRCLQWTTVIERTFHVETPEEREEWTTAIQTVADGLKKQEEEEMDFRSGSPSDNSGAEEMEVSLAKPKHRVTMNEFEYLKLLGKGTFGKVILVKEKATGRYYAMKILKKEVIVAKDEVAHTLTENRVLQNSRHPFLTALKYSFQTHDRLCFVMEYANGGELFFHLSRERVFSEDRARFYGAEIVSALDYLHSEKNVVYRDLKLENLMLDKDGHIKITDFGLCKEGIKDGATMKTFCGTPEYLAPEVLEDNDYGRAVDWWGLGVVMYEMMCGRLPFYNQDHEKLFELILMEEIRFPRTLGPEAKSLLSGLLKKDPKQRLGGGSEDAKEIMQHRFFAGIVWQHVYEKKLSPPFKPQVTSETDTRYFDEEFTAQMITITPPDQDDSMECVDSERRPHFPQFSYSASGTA

[11] = target: Tyrosine-protein kinase Lck (Homo sapiens) (UniProt P06239); test: Inhibition of Lck at 10 uM by HTRF assay relative to control; how it was run: as §1
Chain of Tyrosine-protein kinase Lck (Homo sapiens) (P06239 2-509 limits assumed): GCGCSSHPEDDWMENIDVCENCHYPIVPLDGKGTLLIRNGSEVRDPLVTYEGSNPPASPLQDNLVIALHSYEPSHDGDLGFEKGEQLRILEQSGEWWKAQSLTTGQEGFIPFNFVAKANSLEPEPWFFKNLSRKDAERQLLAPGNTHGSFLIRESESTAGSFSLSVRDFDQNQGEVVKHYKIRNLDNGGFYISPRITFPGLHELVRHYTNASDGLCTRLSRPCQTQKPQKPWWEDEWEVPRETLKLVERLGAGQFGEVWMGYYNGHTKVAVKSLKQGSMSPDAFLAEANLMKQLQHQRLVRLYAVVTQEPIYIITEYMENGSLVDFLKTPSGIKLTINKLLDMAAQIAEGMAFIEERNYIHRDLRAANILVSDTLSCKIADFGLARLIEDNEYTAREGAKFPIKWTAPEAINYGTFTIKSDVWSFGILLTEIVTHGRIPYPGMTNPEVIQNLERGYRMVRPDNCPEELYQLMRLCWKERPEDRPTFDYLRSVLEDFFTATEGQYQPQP

[12] = target: Tyrosine-protein kinase Lyn (Homo sapiens) (UniProt P07948); test: Inhibition of Lyn at 10 uM by HTRF assay relative to control; how it was run: as §1
Chain of Tyrosine-protein kinase Lyn (Homo sapiens) (P07948 2-512 limits assumed): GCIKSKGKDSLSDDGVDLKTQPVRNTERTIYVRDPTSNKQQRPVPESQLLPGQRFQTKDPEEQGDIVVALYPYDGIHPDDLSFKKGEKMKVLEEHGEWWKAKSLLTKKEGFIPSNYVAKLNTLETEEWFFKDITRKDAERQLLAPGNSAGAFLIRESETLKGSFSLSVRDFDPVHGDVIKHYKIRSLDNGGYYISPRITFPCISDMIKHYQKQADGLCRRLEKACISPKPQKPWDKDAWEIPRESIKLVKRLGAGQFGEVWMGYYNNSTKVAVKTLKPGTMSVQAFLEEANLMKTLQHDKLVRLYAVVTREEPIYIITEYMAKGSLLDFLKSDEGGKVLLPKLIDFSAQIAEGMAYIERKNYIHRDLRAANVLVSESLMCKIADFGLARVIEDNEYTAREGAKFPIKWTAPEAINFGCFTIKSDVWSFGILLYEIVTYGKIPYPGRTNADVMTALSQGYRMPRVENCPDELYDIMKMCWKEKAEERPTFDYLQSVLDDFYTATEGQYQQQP

[13] = target: T1, Tyrosine-protein kinase JAK3 (Homo sapiens) (UniProt P52333); test: Inhibition of JAK3 at 10 uM by HTRF assay relative to control; how it was run: as §1
T1 sequence (whole entry): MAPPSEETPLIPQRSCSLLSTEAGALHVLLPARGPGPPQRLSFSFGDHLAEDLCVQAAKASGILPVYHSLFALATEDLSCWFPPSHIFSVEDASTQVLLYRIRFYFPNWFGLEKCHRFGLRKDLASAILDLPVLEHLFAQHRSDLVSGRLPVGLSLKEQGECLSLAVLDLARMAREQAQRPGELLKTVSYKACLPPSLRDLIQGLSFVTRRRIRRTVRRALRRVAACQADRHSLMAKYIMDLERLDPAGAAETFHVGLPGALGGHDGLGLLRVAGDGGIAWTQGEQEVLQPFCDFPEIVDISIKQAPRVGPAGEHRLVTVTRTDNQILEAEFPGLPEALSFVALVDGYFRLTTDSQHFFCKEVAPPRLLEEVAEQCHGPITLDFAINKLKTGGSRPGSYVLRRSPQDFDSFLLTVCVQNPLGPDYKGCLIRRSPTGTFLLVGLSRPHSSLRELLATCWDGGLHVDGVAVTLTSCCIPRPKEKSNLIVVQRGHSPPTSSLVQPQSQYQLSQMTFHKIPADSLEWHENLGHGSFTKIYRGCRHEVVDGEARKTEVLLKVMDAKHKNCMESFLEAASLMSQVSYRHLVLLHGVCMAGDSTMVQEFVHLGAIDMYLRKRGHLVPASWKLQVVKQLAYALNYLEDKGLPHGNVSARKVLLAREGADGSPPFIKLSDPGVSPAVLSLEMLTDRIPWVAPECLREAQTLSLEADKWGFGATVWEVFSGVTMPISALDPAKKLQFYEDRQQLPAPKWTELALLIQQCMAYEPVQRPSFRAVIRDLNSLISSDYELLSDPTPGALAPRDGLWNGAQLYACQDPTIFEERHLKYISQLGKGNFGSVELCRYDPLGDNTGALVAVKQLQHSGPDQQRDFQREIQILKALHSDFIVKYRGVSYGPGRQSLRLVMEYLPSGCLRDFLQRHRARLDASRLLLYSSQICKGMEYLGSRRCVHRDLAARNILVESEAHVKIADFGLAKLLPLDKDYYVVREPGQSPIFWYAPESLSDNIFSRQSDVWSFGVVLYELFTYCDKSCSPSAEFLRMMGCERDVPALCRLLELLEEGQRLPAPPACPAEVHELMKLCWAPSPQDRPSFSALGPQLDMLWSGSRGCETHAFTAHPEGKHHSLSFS

[14] = target: Protein-tyrosine kinase 6 (Homo sapiens) (UniProt Q13882); test: Inhibition of Brk at 10 uM by HTRF assay relative to control; how it was run: as §1
Chain of Protein-tyrosine kinase 6 (Homo sapiens) (Q13882 whole entry, looked up): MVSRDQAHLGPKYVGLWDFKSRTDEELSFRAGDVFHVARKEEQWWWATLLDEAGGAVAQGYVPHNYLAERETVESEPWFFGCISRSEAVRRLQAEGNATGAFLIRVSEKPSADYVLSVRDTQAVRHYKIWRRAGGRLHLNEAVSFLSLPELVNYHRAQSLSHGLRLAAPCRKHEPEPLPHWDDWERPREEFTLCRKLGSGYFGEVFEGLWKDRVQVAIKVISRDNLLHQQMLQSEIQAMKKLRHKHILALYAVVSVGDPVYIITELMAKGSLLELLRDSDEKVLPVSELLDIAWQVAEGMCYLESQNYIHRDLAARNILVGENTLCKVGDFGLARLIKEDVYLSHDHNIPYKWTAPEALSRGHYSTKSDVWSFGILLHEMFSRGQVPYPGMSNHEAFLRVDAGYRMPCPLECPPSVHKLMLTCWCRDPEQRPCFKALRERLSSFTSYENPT

[15] = target: Tyrosine-protein kinase ABL1 (Homo sapiens) (UniProt P00519); test: Inhibition of Abl at 10 uM by HTRF assay relative to control; how it was run: as §1
[16] = target: High affinity nerve growth factor receptor (Homo sapiens) (UniProt P04629); test: Inhibition of TrkA at 10 uM by HTRF assay relative to control; how it was run: as §1
[17] = target: Vascular endothelial growth factor receptor 2 (Homo sapiens) (UniProt P35968); test: Inhibition of KDR at 10 uM by HTRF assay relative to control; how it was run: as §1

Structure (SMILES) | inhibition [1] | inhibition [2] | inhibition [3] | inhibition [4] | inhibition [5] | inhibition [6] | inhibition [7] | inhibition [8] | inhibition [9] | inhibition [10] | inhibition [11] | inhibition [12] | inhibition [13] | inhibition [14] | inhibition [15] | inhibition [16] | inhibition [17]
Nc1nc(Nc2ccc3ncsc3c2)cc(N2CCC[C@H]2C(=O)NCCc2cccc(I)c2)n1 | 0% | 1% | 13% | 10% | 5% | 0% | 1% | 1% | 10% | 0% | 0% | 13% | 16% | 0% | 7% | 5% | 17%
Cc1cccc(N(C)c2cc(Nc3ccc(CC(=O)Nc4ccc5ncsc5c4)cc3)ncn2)c1 | 0% | 22% | 19% | 57% | 5% | 7% | 0% | 22% | 18% | 0% | 0% | 16% | 12% | 29% | 18% | 23% | 40%
CC(=O)CCCCC(=O)N1CCN(c2nccc(Oc3cccc(C)c3)n2)CC1 | 0% | 1% | 11% | 10% | 11% | 8% | 0% | 0% | 3% | 0% | 0% | 3% | 0% | 3% | 1% | 0% | 14%
COc1cccc(Nc2cc(Nc3cccc(C(=O)NCCCn4ccnc4)c3)nc(N)n2)c1 | 0% | 4% | 6% | 11% | 32% | 71% | 3% | 12% | 14% | 1% | 0% | 2% | 11% | 16% | 25% | 7% | 13%
Cc1cccc(Oc2ccnc(N3CCC[C@H]3C(=O)NCc3cccnc3)n2)c1 | 0% | 0% | 0% | 0% | 4% | 6% | 4% | 0% | 16% | 0% | 0% | 6% | 0% | 0% | 7% | 4% | 4%
Cc1cccc(Nc2ncnc3c2CN(C(=O)c2ccc(N(C)C)c4ccccc24)CC3)c1 | 0% | 1% | 0% | 1% | 1% | 0% | 2% | 1% | 0% | 0% | 0% | 9% | 0% | 10% | 7% | 8% | 6%
O=C(NCCc1ccc(O)cc1)c1cccc(Nc2nccc(Nc3ccc4ncsc4c3)n2)c1 | 1% | 42% | 52% | 9% | 39% | 55% | 0% | 11% | 0% | 0% | 1% | 27% | 11% | 18% | 11% | 27% | 43%
Clc1ccc2sc(CN3CCN(c4ncnc5c4CN(Cc4ccccc4)CC5)CC3)cc2c1 | 7% | 0% | 6% | 10% | 5% | 3% | 0% | 0% | 11% | 2% | 0% | 17% | 0% | 2% | 1% | 13% | 11%
COC[C@@H]1CCCN1C(=O)[C@@H]1CCCN1c1nccc(Nc2ccccc2)n1 | 0% | 1% | 0% | 0% | 4% | 0% | 3% | 3% | 8% | 0% | 0% | 0% | 1% | 5% | 3% | 8% | 4%
O=C(NC[C@@H]1CCCO1)c1cccc(Nc2nccc(Nc3ccc4ncsc4c3)n2)c1 | 83% | 87% | 95% | 12% | 87% | 94% | 13% | 19% | 23% | 0% | 84% | 90% | 84% | 81% | 44% | 34% | 95%
COc1ccc(NC(=O)Cc2ccc(Nc3cc(N(C)c4cccc(C)c4)ncn3)cc2)cn1 | 0% | 20% | 16% | 2% | 2% | 4% | 1% | 0% | 6% | 0% | 0% | 18% | 4% | 4% | 13% | 10% | 8%

Continued, values first:

inhibition [1] | inhibition [2] | inhibition [3] | inhibition [4] | inhibition [5] | inhibition [6] | inhibition [7] | inhibition [8] | inhibition [9] | inhibition [10] | inhibition [11] | inhibition [12] | inhibition [13] | inhibition [14] | inhibition [15] | inhibition [16] | inhibition [17] | Structure (SMILES)
0% | 5% | 21% | 4% | 7% | 0% | 0% | 0% | 4% | 0% | 27% | 29% | 15% | 1% | 47% | 12% | 41% | CC(=O)N1CCN(C(=O)c2cccc(Nc3cc(N(C)c4cccc(C)c4)ncn3)c2)CC1
0% | 14% | 0% | 0% | 0% | 0% | 0% | 0% | 3% | 0% | 0% | 2% | 0% | 22% | 6% | 8% | 9% | Cc1cccc(N(C)c2cc(N3CCN(CC(=O)Nc4nc(-c5ccccc5)cs4)CC3)ncn2)c1
0% | 0% | 5% | 6% | 5% | 9% | 0% | 0% | 7% | 0% | 0% | 6% | 0% | 16% | 6% | 2% | 3% | Cc1cccc(N(C)c2cc(N3CCN(C(=O)Cc4c[nH]c5ccccc45)CC3)ncn2)c1
0% | 0% | 0% | 5% | 1% | 7% | 0% | 0% | 3% | 0% | 0% | 1% | 3% | 9% | 13% | 5% | 10% | O=C(c1nc(SCc2ccc(Cl)cc2)n2ccccc12)N1CCN(c2ncnc3c2CN(Cc2ccccc2)CC3)CC1
0% | 0% | 14% | 6% | 3% | 7% | 6% | 0% | 6% | 0% | 0% | 4% | 0% | 24% | 10% | 5% | 0% | O=C(c1nc(SCc2ccc(Cl)cc2)n2ccccc12)N1CCN(c2cc(Nc3cccc(Br)c3)ncn2)CC1
